ROMK primary: human ROMK K+ channel modulation, primary screen | P48048 | Tet-inducible ROMK, thallium flux fluorescence; actives lie on both sides | B-score at 10 µM | 2% of 130,000 active | AID 1918;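 active = signal ratio slope over the read window, or its plate-corrected B-score, at least 3 SD from the plate mean, either direction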;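 also: B-score of the F/F0 ratio slope over 7 to 12 s after thallium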
PKD1 inh: blocks activity of human protein kinase D1; PKD1 kinase fluorescence polarization assay; inhibition, % (test concentration not listed); 0.056% of 200,000 active; AID 797; in the data active = inhibition above about 50%
Arbovirus anti: blocks arbovirus infection; AID 1251; 0.37% of 200,000 active; arbovirus infection cell-based antiviral screen; inhibition, % at 10 µM; in the data active = inhibition above about 30%
Cl transport mod: modulates chloride dependent transport by human KCC2; AID 1456; KCC2 cells, thallium flux FluoZin-2 fluorescence; Q9H2X9; B-score of Tl+ flux slope (higher = more flux/activation; lower = inhibition) at 10 µM; 2.2% of 190,000 active;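 active = thallium flux slope and its plate-corrected score both differing from the plate sample mean at a set confidence after two filtering rounds, in either direction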;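 also: slope of fluorescence scaled to starting intensity during 10 to 20 s after thallium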
Target sequence (Q9H2X9 whole entry, looked up): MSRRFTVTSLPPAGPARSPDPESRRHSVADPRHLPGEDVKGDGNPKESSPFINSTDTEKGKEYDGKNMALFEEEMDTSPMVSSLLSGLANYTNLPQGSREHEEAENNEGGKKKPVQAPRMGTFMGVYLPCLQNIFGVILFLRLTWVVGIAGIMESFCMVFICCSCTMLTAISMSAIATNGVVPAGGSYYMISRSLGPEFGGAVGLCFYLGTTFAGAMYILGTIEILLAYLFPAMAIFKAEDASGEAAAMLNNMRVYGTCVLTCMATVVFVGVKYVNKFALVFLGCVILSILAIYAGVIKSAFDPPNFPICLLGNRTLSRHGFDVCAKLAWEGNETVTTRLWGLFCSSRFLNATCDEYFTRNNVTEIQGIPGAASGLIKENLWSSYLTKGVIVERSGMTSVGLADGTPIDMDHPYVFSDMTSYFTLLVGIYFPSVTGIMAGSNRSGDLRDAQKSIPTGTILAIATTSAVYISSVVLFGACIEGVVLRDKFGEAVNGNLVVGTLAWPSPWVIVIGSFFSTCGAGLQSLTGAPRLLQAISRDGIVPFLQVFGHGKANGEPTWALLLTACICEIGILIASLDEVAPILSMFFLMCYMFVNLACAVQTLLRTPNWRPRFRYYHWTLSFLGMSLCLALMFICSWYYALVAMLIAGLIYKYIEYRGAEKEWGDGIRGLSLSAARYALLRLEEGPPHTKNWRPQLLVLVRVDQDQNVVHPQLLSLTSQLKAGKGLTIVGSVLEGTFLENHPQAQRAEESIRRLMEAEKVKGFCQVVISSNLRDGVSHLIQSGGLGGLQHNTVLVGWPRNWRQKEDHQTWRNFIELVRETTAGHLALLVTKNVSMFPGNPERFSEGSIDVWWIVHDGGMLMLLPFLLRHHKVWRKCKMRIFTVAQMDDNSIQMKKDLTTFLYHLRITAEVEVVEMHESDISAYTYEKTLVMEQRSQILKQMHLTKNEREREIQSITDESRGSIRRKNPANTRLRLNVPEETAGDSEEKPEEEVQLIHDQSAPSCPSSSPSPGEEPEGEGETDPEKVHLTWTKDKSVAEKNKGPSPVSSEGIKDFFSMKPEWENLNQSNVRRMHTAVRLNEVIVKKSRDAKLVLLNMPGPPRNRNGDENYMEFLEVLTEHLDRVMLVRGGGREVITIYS
Mdm2 ligase inh: blocks human Mdm2 ubiquitin ligase activity. Q00987. cell-based MDM2 ubiquitination luciferase reporter, 2 h; 0 = plate control, 100 = twice control, blank-subtracted. signal enhancement, % at 5 µM. 0.11% of 210,000 active. AID 1230;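 active = signal enhancement of 30% or more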;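 also: luminescence tracks abundance of the self-degrading MDM2-luciferase fusion protein; higher signal means inhibition of MDM2 E3 ligase activity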
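system = mammalian cells stably expressing self-ubiquitinating, self-degrading MDM2 E3–luciferase fusion | quantity = 2000 cells per well seeded | incubation = 4 h cell settling then 2 h compound exposure, 37 °C | signal = SteadyLite luminescence, 15 min reagent step | benchmarks = plate control and blank wells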
Calpain2 inh: blocks pig calpain II enzyme activity. purified calpain II, fluorogenic peptide substrate, 30 min. inhibition, % at 16 µM. 0.37% of 220,000 active;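 active = inhibition above about 50%, limit read from the data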
ROMK hit retest: human ROMK channel modulation, retest confirmation. shares compounds with ROMK primary. 54% of 3,000 active. ROMK thallium flux, fluorescence ratio; stronger effect = lower value. normalized thallium flux (F/F0 slope) at 10 µM;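 active = Flux at 10 µM at least 3 SD below or above vehicle control mean in one or both replicates; inconclusive = no clear call, values can overlap the other calls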
A number is an active result; - = inactive; ? = inconclusive; . = no result given. Sampled rows, rich in hits. Any-hit rate of the full collection: about 3.7%.

SMILES	ROMK primary	PKD1 inh	Arbovirus anti	Cl transport mod	Mdm2 ligase inh	Calpain2 inh	ROMK hit retest
Cc1c(CCOC(=O)c2ccccc2)sc[n+]1Cc1ccccc1	-	-	-	-	-	-	.
O=C(CCC1CCCCC1)NCc1ccccn1	-	-	-	-	-	-	.
CCCCN(CC)c1nc(N)c(C#N)c(CC#N)c1C#N	-3.08	-	-	-	-	-	0.0553
CN(CCOc1ccc(Cl)cc1)c1ccc(S(=O)(=O)N2CCCCC2)cn1	-4.39	-	-	-	-	-	?
O=C1CCCN1CCC1CCCCN1Cc1nc(-c2cnccn2)no1 (stereo unspecified)	-	-	-	-	-	-	.
O=C(Oc1cccnc1)c1ccc(Cl)c(Cl)c1	-5.4	-	-	-	-	-	?
O=C(Oc1ccc(=O)n(-c2ccccc2)n1)c1ccc(F)cc1	-3.83	-	-	.	-	-	0.0534
COCCNC(=S)Nc1ccc2[nH]c(=O)[nH]c2c1	1.81	-	-	-	-	-	-
CCOC(=O)C1=C(C)N=C2SCCC(=O)N2[C@@H]1/C=C/c1ccccc1	.	-	-	-	-	-	.
CCOc1ccc(C(=O)NCC2OCCc3ccccc32)cc1 (stereo unspecified)	-	-	-	-	-	-	.
O=C(Nc1ccccc1)c1ncoc1-c1ccc(Cl)cc1	.	.	.	-	-	-	.
COC(=O)c1cccnc1NC(=S)NNC(=O)c1ccccc1	2.21	-	-	-	-	-	-
Cn1c(/C(C#N)=C/c2ccc(O)cc2)nc2ccccc21	.	.	.	-	-	-	.
Cc1cc2c(cc1C)N(CC(=O)N1CCCC1)C(=O)CC(c1ccccc1)=N2	-	-	-	.	-	-	.
CN(C)CCCNC(=O)/C(=N\O)c1ccccc1	.	-	-	.	-	-	.
CC(C)CNC(=O)c1nc(-c2ccccc2)n(-c2ccccc2)n1	.	-	-	-	-	-	-
O=C(O)c1ccccc1NS(=O)(=O)c1cccc(C(F)(F)F)c1	.	-	-	-	-	-	.
Cn1cc(/C=C2\SC(=S)N(NC(=O)c3ccccc3)C2=O)c2ccccc21	-3.01	-	-	-	-	-	0.0579
CCOC(=O)c1c(NC(=S)Nc2cc([N+](=O)[O-])ccc2OC)sc2c1CCCCC2	.	-	-	-	-	-	.
O=C(Nc1ccc[n+](CC(=O)c2cccc3ccccc23)c1)c1ccccc1	-2.8	-	-	-	-	-	0.056
COc1cc(OC)c(NC(=S)NCc2ccccc2)cc1Cl	-	-	-	-	-	-	.
Cc1ccnc2nc(C(=O)OCC(=O)Nc3ccccc3C(C)(C)C)nn12	.	-	-	-	-	-	.
O=C(NCCc1c[nH]c2ccccc12)/C(=C/c1ccco1)NC(=O)c1ccco1	2.3	-	-	-	-	-	-
Cc1ccccc1N=Nc1c(C)[nH]n(-c2ccccc2)c1=O	-	-	-	-	-	-	.
CCOc1ccc2c(c1)/C(=C(\C(Cl)=C(Cl)Cl)[N+](=O)[O-])N2	-4.73	-	-	-	-	-	0.0534
SMILES	ROMK primary	PKD1 inh	Arbovirus anti	Cl transport mod	Mdm2 ligase inh	Calpain2 inh	ROMK hit retest
Nc1nc(-c2ccccc2)cn1/N=C/c1ccccc1	7.27	.	.	-	-	-	-
O=C(Nc1cccc(-c2nnc(-c3ccccc3)o2)c1)c1ccc(Br)o1	-	-	-	.	-	-	0.0651
O=S(=O)(NCc1c(Cl)cccc1Oc1ccccc1)c1ccc(F)cc1	-	.	.	-	-	-	.
O=C(Nc1cccc(-c2cn3cccnc3n2)c1)c1ccc2c(c1)OCO2	.	-	-	-	-	-	-
COc1ccc(C(=O)NC(C(=O)NCC(=O)Nc2c(C)cccc2C)C(C)C)cc1 (stereo unspecified)	-	-	-	-	-	-	.
N=c1sccn1CC(=O)Nc1ccc(SC(F)F)cc1	-	-	-	-	-	-	.
COc1ccc(CCC(C)NC2C3CC4CC(C3)CC2C4)cc1 (stereo unspecified)	.	-	-	-	-	-	0.0571
Cc1ccc(-n2cc(-c3ccccc3)[nH]c2=O)cc1F	-	-	-	-	-	-	.
O=C(COC(=O)c1cncc(Br)c1)NC1CCCCC1	-	-	-	-	-	-	.
COc1ccc(C(=O)C[n+]2cccc(C)c2C)cc1[N+](=O)[O-]	.	-	-	-	-	-	.
O=C1c2cccc3c(N4CCCCC4)ccc(c23)C(=O)N1c1ccc(O)cc1	-3.1	-	-	-	-	-	0.051
CCOc1cccc(NC(=O)/C(C#N)=C/c2cccnc2)c1	.	.	.	-	.	-	0.035
COc1cccc(-c2nc(C=O)cs2)c1	4.39	-	-	-	-	-	0.103
CC(=O)Nc1ccc(NC(=O)C(C)OC(=O)C2(c3ccc(Cl)cc3)CCCC2)cc1 (stereo unspecified)	-	-	-	-	-	-	.
CC(=O)N/C(=C/c1ccc2c(c1)OCO2)C(=O)NCCO	-	-	-	-	-	-	.
O=C(COC(=O)c1cc(=O)[nH]c2ccccc12)Nc1nc(-c2ccccc2)cs1	-	-	-	-	-	-	.
CC1CC(C)CN(CCCNC(=O)c2csc3c2CCCC3)C1 (stereo unspecified)	-2.96	-	-	-	-	-	0.0635
COc1ccc(OC)c(S(=O)(=O)Nc2ccc(F)cc2)c1	-	-	-	.	-	-	.
COc1ccc([N+](=O)[O-])cc1NC(=O)COC(=O)c1ccccn1	-	-	-	-	-	-	.
CC(=O)N(C(C)=O)N1C(=O)/C(=C/c2ccc(Cl)cc2)SC1=S	-3.16	-	-	-	-	-	0.0532
Nc1c(-c2ccccc2)n[nH]c1-c1ccccc1	.	-	-	-	-	-	.
O=C(Nc1ccc(Cl)cc1)N1CCCN(Cc2ccc(F)cc2)C1	-2.74	-	-	-	-	-	0.0565
CCOC(=O)c1ccc(NC(=O)COc2ccc(-n3cnnn3)cc2)cc1	-	-	-	.	-	-	-
COCCN1C(=O)c2oc3ccccc3c(=O)c2C1c1ccc(C(=O)OC)cc1 (stereo unspecified)	.	-	-	-	-	-	.
O=C(/C=C\c1ccco1)Oc1cccc2cccnc12	-21.9	-	-	-	-	-	-
CCCSc1nc2c(=O)[nH][nH]c(=O)c2n1Cc1ccccc1	-	-	-	-	-	-	.
CCOC(=O)Cc1csc(NC(=O)CSc2ncnc3c2cnn3-c2ccccc2Cl)n1	.	-	-	-	-	-	0.0541
N=c1c2c(-c3ccccc3)c(-c3ccccc3)oc2ncn1CCN1CCOCC1	-	-	-	-	-	-	.
O=c1c2ccccc2c(C=Nc2ccc(O)cc2)c(O)n1Cc1ccccc1	-4.59	.	.	-	-	-	0.0411

Compound activity: PubChem, several laboratories
